What was measured:
[1] = biological target: T1, 3-oxo-5-alpha-steroid 4-dehydrogenase 1 (Homo sapiens, UniProt P18405); assay: Inhibition of recombinant steroid 5-alpha-reductase type I expressed in CHO cells; type: cell-based
T1 sequence (P18405 whole entry): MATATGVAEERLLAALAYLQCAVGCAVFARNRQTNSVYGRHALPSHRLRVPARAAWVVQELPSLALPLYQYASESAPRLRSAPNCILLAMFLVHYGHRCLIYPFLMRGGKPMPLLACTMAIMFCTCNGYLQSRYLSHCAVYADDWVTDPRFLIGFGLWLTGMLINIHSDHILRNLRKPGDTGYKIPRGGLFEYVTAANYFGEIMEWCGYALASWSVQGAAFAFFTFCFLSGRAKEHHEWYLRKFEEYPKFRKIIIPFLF

[2] = biological target: T1, 3-oxo-5-alpha-steroid 4-dehydrogenase 1; assay: Inhibition of recombinant Steroid 5-alpha-reductase type I expressed in CHO cells; type: cell-based
[3] = biological target: T1, 3-oxo-5-alpha-steroid 4-dehydrogenase 1; assay: Inhibitory activity against recombinant Steroid 5-alpha-reductase type I expressed in CHO cells; type: cell-based
[4] = biological target: T2, 3-oxo-5-alpha-steroid 4-dehydrogenase 2 (Homo sapiens, UniProt P31213); assay: Inhibitory activity against steroid 5-alpha-reductase type 2 in human prostate homogenates; type: tissue-based, Prostate gland
T2 sequence (P31213 whole entry): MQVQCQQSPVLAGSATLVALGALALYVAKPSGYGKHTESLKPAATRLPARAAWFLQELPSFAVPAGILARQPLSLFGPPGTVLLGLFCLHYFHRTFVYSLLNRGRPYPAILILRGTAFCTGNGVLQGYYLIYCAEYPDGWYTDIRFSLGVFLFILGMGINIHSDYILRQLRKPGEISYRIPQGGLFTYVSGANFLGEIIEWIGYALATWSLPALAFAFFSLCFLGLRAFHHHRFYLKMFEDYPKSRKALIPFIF
Outline: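 Native 5αR-2 in total human prostate homogenate, with 50 nM testosterone so that only type 2 is active (Km 0.2 µM vs 1.7 µM for type 1). Inhibition measured at 10 µM or as IC50. Finasteride and LY191704 used as selectivity controls.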

[5] = biological target: T3, 3-oxo-5-alpha-steroid 4-dehydrogenase 2 (Homo sapiens) (UniProt P31213); assay: Inhibitory activity against steroid 5-alpha-reductase type 2 in human prostate homogenates at 10 uM; type: tissue-based; settings: Prostate gland
T3 sequence (whole entry): T2 sequence (P31213 whole entry)
Outline: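 Native 5αR-2 assayed in total human prostate homogenate with 50 nM testosterone, a level below the 5αR-1 Km so only type 2 is active. Percent inhibition was measured at 10 µM inhibitor.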

[6] = biological target: T1, 3-oxo-5-alpha-steroid 4-dehydrogenase 1; assay: Inhibitory activity against Steroid 5-alpha-reductase type I in human scalp homogenates; type: tissue-based
Outline: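 Native 5αR-1 assayed in total human scalp homogenate with testosterone at micromolar level. 10 nM finasteride was included to suppress the co-active 5αR-2, and the value is reported as IC50.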

[7] = biological target: T1, 3-oxo-5-alpha-steroid 4-dehydrogenase 1; assay: Inhibition constant against recombinant Steroid 5-alpha-reductase type I expressed in CHO cells; type: cell-based

Row | SMILES | IC50 [1] [nM] | IC50 [2] [nM] | other results
1 | CC1C(=O)C=CN2c3ccc(Cl)cc3CCC12 (configuration not stated) | 141 |  | 
2 | Cc1ccc2c(c1)CCC1=CC(=O)CCN12 | 376 |  | 
3 | CC1=C2CC(C)c3cc(C)ccc3N2CCC1=O (configuration not stated) |  | 15.8 | 
4 | CC(C)(C)NC(=O)[C@H]1CC[C@H]2[C@@H]3CC[C@H]4NC(=O)C=C[C@]4(C)[C@H]3CC[C@]12C [FINASTERIDE] |  |  | Ki [3]: 366 nM; IC50 [4]: 2.2 nM
5 | CC1Cc2cc(Cl)ccc2N2CCC(=O)C=C12 (configuration not stated) | 346 |  | 
6 | O=C1C=CN2c3ccc(Cl)cc3CCC2C1 (configuration not stated) | 459 |  | 
7 | Cc1ccc2c(c1)CCC1[C@H](C)C(=O)C=CN21 (some centres not stated) | 137 |  | 
8 | Cc1ccc2c(c1)CCC1C(C)C(=O)C=CN21 (configuration not stated) |  | 312 | 
9 | C[C@H]1Cc2cc(Cl)ccc2N2C=CC(=O)CC12 (some centres not stated) | 9100 |  | 
10 | CC1=C2CC(C)c3cc(Cl)ccc3N2CCC1=O (configuration not stated) |  | 8.5 | 
11 | CC1CC2=CC(=O)CCN2c2ccc(Cl)cc21 (configuration not stated) |  | 14.4 | 
12 | CN1C(=O)CC[C@@H]2c3ccc(Cl)cc3CC[C@H]21 [BEXLOSTERIDE] |  |  | inhibition [5]: 19%; IC50 [6]: 2.3 nM
13 | Cc1ccc2c(c1)C(C)CC1=CC(=O)CCN12 (configuration not stated) |  | 14.3 | 
14 | Cc1c2n(ccc1=O)-c1ccccc1CC2 |  | 1400 | 
15 | CC1=C2CCc3cc(Cl)ccc3N2CCC1=O | 7.6 |  | inhibition [5]: 20%; IC50 [6]: 41 nM; Ki [7]: 2.7 nM
16 | CC1=C2CCc3ccccc3N2CCC1=O | 185 |  | 
17 | CC1C(=O)C=CN2c3ccccc3CCC12 (configuration not stated) |  | 4300 | 
18 | CC1CC(=O)C=C2CCc3cc(Cl)ccc3N21 (configuration not stated) |  | 204 | 
19 | C[C@@H]1CC2CC(=O)C=CN2c2ccc(Cl)cc21 (some centres not stated) | 188 |  | 
20 | CC1=C2C(C)Cc3cc(Cl)ccc3N2CCC1=O (configuration not stated) |  | 15.6 | 
21 | CC1Cc2cc(Cl)ccc2-n2ccc(=O)cc21 (configuration not stated) |  | 1880 | 
22 | CC1=C2CCc3cc(C)ccc3N2CCC1=O | 20 |  | inhibition [5]: 20%; IC50 [6]: 41 nM; Ki [7]: 5.8 nM
23 | C[C@@H]1C(=O)C=CN2c3ccccc3CCC12 (some centres not stated) | 2700 |  | 
24 | Cc1ccc2c(c1)CCC1CC(=O)C=CN21 (configuration not stated) | 176 |  | 
